Source: ChEMBL document CHEMBL1127602, “Synthesis and tissue biodistribution of [omega-11C]palmitic acid. A novel PET imaging agent for cardiac fatty acid metabolism” (J Med Chem, 1994)
Values joined by “and” are separate entries in the source; they are usually repeats but may differ in a detail not shown here. Identical values can stand only once.

Legend:
Rattus norvegicus [1] = experiment: Biodistribution in rat blood after 1 hr of intravenous injection at a dose of […]; type: ADME, organism-based; conditions: in vivo
Procedure, shortened: (§1)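 Female Sprague–Dawley rats (140–160 g, four per time point), fed ad lib, ether-anesthetized just before injection. Radiotracer bound to human serum albumin in ethanol–saline, given by femoral vein (≈50 μCi/rat). Rats sacrificed at 5, 10, 15, 30 or 60 min. Tissues excised and weighed, activity measured by γ-counting, expressed as %ID/g.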

Rattus norvegicus [2] = experiment: Biodistribution in rat blood after 10 min of intravenous injection at a dose of […]; type: ADME, organism-based; conditions: in vivo; procedure, shortened: as §1
Rattus norvegicus [3] = experiment: Biodistribution in rat blood after 15 min of intravenous injection at a dose of […]; type: ADME, organism-based; conditions: in vivo, 0.25 h; procedure, shortened: as §1
Rattus norvegicus [4] = experiment: Biodistribution in rat blood after 30 min of intravenous injection at a dose of […]; type: ADME, organism-based; conditions: in vivo, 0.5 h; procedure, shortened: as §1
Rattus norvegicus [5] = experiment: Biodistribution in rat blood after 5 min of intravenous injection at a dose of […]; type: ADME, organism-based; conditions: in vivo; procedure, shortened: as §1
Rattus norvegicus [6] = experiment: Biodistribution in rat heart after 1 hr of intravenous injection at a dose of […]; type: ADME, organism-based; conditions: in vivo; procedure, shortened: as §1
Rattus norvegicus [7] = experiment: Biodistribution in rat heart after 10 min of intravenous injection at a dose of […]; type: ADME, organism-based; conditions: in vivo; procedure, shortened: as §1
Rattus norvegicus [8] = experiment: Biodistribution in rat heart after 30 min of intravenous injection at a dose of […]; type: ADME, organism-based; conditions: in vivo, 0.5 h; procedure, shortened: as §1
Rattus norvegicus [9] = experiment: Biodistribution in rat liver after 1 hr of intravenous injection at a dose of […]; type: ADME, organism-based; conditions: in vivo; procedure, shortened: as §1
Rattus norvegicus [10] = experiment: Biodistribution in rat liver after 10 min of intravenous injection at a dose of […]; type: ADME, organism-based; conditions: in vivo; procedure, shortened: as §1
Rattus norvegicus [11] = experiment: Biodistribution in rat liver after 15 min of intravenous injection at a dose of […]; type: ADME, organism-based; conditions: in vivo, 0.25 h; procedure, shortened: as §1
Rattus norvegicus [12] = experiment: Biodistribution in rat liver after 30 min of intravenous injection at a dose of […]; type: ADME, organism-based; conditions: in vivo, 0.5 h; procedure, shortened: as §1
Rattus norvegicus [13] = experiment: Biodistribution in rat liver after 5 min of intravenous injection at a dose of […]; type: ADME, organism-based; conditions: in vivo; procedure, shortened: as §1
Rattus norvegicus [14] = experiment: Biodistribution in rat lung after 1 hr of intravenous injection at a dose of […]; type: ADME, organism-based; conditions: in vivo; procedure, shortened: as §1
Rattus norvegicus [15] = experiment: Biodistribution in rat lung after 10 min of intravenous injection at a dose of […]; type: ADME, organism-based; conditions: in vivo; procedure, shortened: as §1
Rattus norvegicus [16] = experiment: Biodistribution in rat lung after 15 min of intravenous injection at a dose of […]; type: ADME, organism-based; conditions: in vivo, 0.25 h; procedure, shortened: as §1
Rattus norvegicus [17] = experiment: Biodistribution in rat lung after 30 min of intravenous injection at a dose of […]; type: ADME, organism-based; conditions: in vivo, 0.5 h; procedure, shortened: as §1
Rattus norvegicus [18] = experiment: Biodistribution in rat lung after 5 min of intravenous injection at a dose of […]; type: ADME, organism-based; conditions: in vivo; procedure, shortened: as §1
Rattus norvegicus [19] = experiment: Biodistribution in rat muscle after 1 hr of intravenous injection at a dose of […]; type: ADME, organism-based, Muscle tissue; conditions: in vivo; procedure, shortened: as §1
Rattus norvegicus [20] = experiment: Biodistribution in rat muscle after 10 min of intravenous injection at a dose of […]; type: ADME, organism-based, Muscle tissue; conditions: in vivo; procedure, shortened: as §1
Rattus norvegicus [21] = experiment: Biodistribution in rat muscle after 15 min of intravenous injection at a dose of […]; type: ADME, organism-based, Muscle tissue; conditions: in vivo, 0.25 h; procedure, shortened: as §1
Rattus norvegicus [22] = experiment: Biodistribution in rat muscle after 30 min of intravenous injection at a dose of […]; type: ADME, organism-based, Muscle tissue; conditions: in vivo, 0.5 h; procedure, shortened: as §1
Rattus norvegicus [23] = experiment: Biodistribution in rat muscle after 5 min of intravenous injection at a dose of […]; type: ADME, organism-based, Muscle tissue; conditions: in vivo; procedure, shortened: as §1
Rattus norvegicus [24] = experiment: Biodistribution in rat heart after 5 min of intravenous injection at a dose of […]; type: ADME, organism-based; conditions: in vivo; procedure, shortened: as §1
Rattus norvegicus [25] = experiment: Biodistribution in rat kidney after 1 h of intravenous injection at a dose of […]; type: ADME, organism-based; conditions: in vivo; procedure, shortened: as §1
Rattus norvegicus [26] = experiment: Biodistribution in rat kidney after 10 min of intravenous injection at a dose of […]; type: ADME, organism-based; conditions: in vivo; procedure, shortened: as §1
Rattus norvegicus [27] = experiment: Biodistribution in rat kidney after 15 min of intravenous injection at a dose of […]; type: ADME, organism-based; conditions: in vivo, 0.25 h; procedure, shortened: as §1
Rattus norvegicus [28] = experiment: Biodistribution in rat kidney after 30 min of intravenous injection at a dose of […]; type: ADME, organism-based; conditions: in vivo, 0.5 h; procedure, shortened: as §1
Rattus norvegicus [29] = experiment: Biodistribution in rat kidney after 5 min of intravenous injection at a dose of […]; type: ADME, organism-based; conditions: in vivo; procedure, shortened: as §1
Rattus norvegicus [30] = experiment: Biodistribution in rat heart after 15 min of intravenous injection at a dose of […]; type: ADME, organism-based; conditions: in vivo, 0.25 h; procedure, shortened: as §1

ID/g (Rattus norvegicus [1]): 0.237% and 0.157% | ID/g (Rattus norvegicus [2]): 0.171% and 0.13% | ID/g (Rattus norvegicus [3]): 0.31% and 0.373% | ID/g (Rattus norvegicus [4]): 0.43% and 0.329% | ID/g (Rattus norvegicus [5]): 0.25% and 0.116% | ID/g (Rattus norvegicus [6]): 1.159% and 0.792% | ID/g (Rattus norvegicus [7]): 1.372% and 1.08% | ID/g (Rattus norvegicus [8]): 1.813% and 0.941% | ID/g (Rattus norvegicus [9]): 6.944% and 4.853% | ID/g (Rattus norvegicus [10]): 8.38% and 8.36% | ID/g (Rattus norvegicus [11]): 8.195% and 6.252% | ID/g (Rattus norvegicus [12]): 8.25% and 5.62% | ID/g (Rattus norvegicus [13]): 8.189% and 5.94% | ID/g (Rattus norvegicus [14]): 1.154% and 1.08% | ID/g (Rattus norvegicus [15]): 1.427% and 1.272% | ID/g (Rattus norvegicus [16]): 1.165% and 1.246% | ID/g (Rattus norvegicus [17]): 1.423% and 1.173% | ID/g (Rattus norvegicus [18]): 1.353% and 0.945% | ID/g (Rattus norvegicus [19]): 0.237% and 0.194% | ID/g (Rattus norvegicus [20]): 0.198% and 0.179% | ID/g (Rattus norvegicus [21]): 0.221% and 0.166% | ID/g (Rattus norvegicus [22]): 0.222% and 0.198% | ID/g (Rattus norvegicus [23]): 0.197% and 0.183% | ID/g (Rattus norvegicus [24]): 1.675% and 0.996% | ID/g (Rattus norvegicus [25]): 1.166% and 1.238% | ID/g (Rattus norvegicus [26]): 1.184% and 1.343% | ID/g (Rattus norvegicus [27]): 1.105% and 1.184% | ID/g (Rattus norvegicus [28]): 1.28% and 1.301% | ID/g (Rattus norvegicus [29]): 1.154% and 0.994% | ID/g (Rattus norvegicus [30]): 0.981% and 1.011%
Compound: CCCCCCCCCCCCCCCC(=O)O [PALMITIC ACID]
